Active and inactive are the calls of the source. The rule behind the calls is not given here.
Columns and labels:
Carbonic anhydrase 1 = Carbonic anhydrase 1 (Homo sapiens, UniProt P00915); assay: Inhibition of recombinant human carbonic anhydrase 1 preincubated with enzyme for 15 mins by phenol red dye based stopped flow CO2 hydrase assay
Carbonic anhydrase 2 = Carbonic anhydrase 2 (Homo sapiens, UniProt P00918); assay: Inhibition of recombinant human carbonic anhydrase 2 preincubated with enzyme for 15 mins by phenol red dye based stopped flow CO2 hydrase assay
Carbonic anhydrase 9 = Carbonic anhydrase 9 (Homo sapiens, UniProt Q16790); assay: Inhibition of recombinant human carbonic anhydrase 9 preincubated with enzyme for 15 mins by phenol red dye based stopped flow CO2 hydrase assay
[1] = target: Cyclin-dependent kinase 2/cyclin E1 (Homo sapiens, UniProt P24941); assay: Inhibition of CDK2/cyclin E (unknown origin) expressed in baculovirus infected Sf21 insect cells using histone H1 as substrate in presence of [gamma33P]ATP
CDK9/cyclin T1 = CDK9/cyclin T1 (Homo sapiens, UniProt P50750); assay: Inhibition of human full-length N-terminal GST/His6-tagged CDK9 (1 to 372 residues)/His6-tagged Cyclin-T1 (1 to 726 residues) expressed in sf9 cells using (YSPTSPS)2KK peptide as substrate in presence of [gamma33P]ATP
CCRF-CEM = assay: Antitumor activity against human CCRF-CEM cells assessed as cell growth inhibition at 10 uM incubated for 48 hrs by sulforhodamine B assay; assay type: functional; details: read-out: GI
Outline: (§1)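 NCI Drug Evaluation Branch protocol: primary single-dose screen at 10 μM across a 57-line human cancer panel. Drug exposure is 48 h. Cell growth and viability are read by sulforhodamine B assay. Data are given as a mean graph of percent growth of treated cells and reported as percentage growth inhibition (GI%).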

K562 = assay: Antitumor activity against human K562 cells assessed as cell growth inhibition at 10 uM incubated for 48 hrs by sulforhodamine B assay; assay type: functional; details: read-out: GI; outline: as §1
MOLT-4 = assay: Antitumor activity against human MOLT4 cells assessed as cell growth inhibition at 10 uM incubated for 48 hrs by sulforhodamine B assay; assay type: functional; details: read-out: GI; outline: as §1
RPMI-8226 = assay: Antitumor activity against human RPMI8226 cells assessed as cell growth inhibition at 10 uM incubated for 48 hrs by sulforhodamine B assay; assay type: functional; details: read-out: GI; outline: as §1
HOP-62 = assay: Antitumor activity against human HOP62 cells assessed as cell growth inhibition at 10 uM incubated for 48 hrs by sulforhodamine B assay; assay type: functional; details: read-out: GI; outline: as §1
HOP-92 = assay: Antitumor activity against human HOP92 cells assessed as cell growth inhibition at 10 uM incubated for 48 hrs by sulforhodamine B assay; assay type: functional; details: read-out: GI; outline: as §1
NCI-H226 = assay: Antitumor activity against human NCI-H226 assessed as cell growth inhibition at 10 uM incubated for 48 hrs by sulforhodamine B assay; assay type: functional; details: read-out: GI; outline: as §1
NCI-H460 = assay: Antitumor activity against human NCI-H460 cells assessed as cell growth inhibition at 10 uM incubated for 48 hrs by sulforhodamine B assay; assay type: functional; details: read-out: GI; outline: as §1
NCI-H522 = assay: Antitumor activity against human NCI-H522 cells assessed as cell growth inhibition at 10 uM incubated for 48 hrs by sulforhodamine B assay; assay type: functional; details: read-out: GI; outline: as §1
HCT-116 = assay: Antitumor activity against human HCT116 cells assessed as cell growth inhibition at 10 uM incubated for 48 hrs by sulforhodamine B assay; assay type: functional; details: read-out: GI; outline: as §1
KM12 = assay: Antitumor activity against human KM12 cells assessed as cell growth inhibition at 10 uM incubated for 48 hrs by sulforhodamine B assay; assay type: functional; details: read-out: GI; outline: as §1
SF-268 = assay: Antitumor activity against human SF268 cells assessed as cell growth inhibition at 10 uM incubated for 48 hrs by sulforhodamine B assay; assay type: functional; details: read-out: GI; outline: as §1
SF-539 = assay: Antitumor activity against human SF539 cells assessed as cell growth inhibition at 10 uM incubated for 48 hrs by sulforhodamine B assay; assay type: functional; details: read-out: GI; outline: as §1
U-251 = assay: Antitumor activity against human U251 cells assessed as cell growth inhibition at 10 uM incubated for 48 hrs by sulforhodamine B assay; assay type: functional; details: read-out: GI
Outline: (§2)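 NCI one-dose screen: 57-cell-line panel exposed at 10 μM for 48 h, Drug Evaluation Branch protocol. Growth and viability read by sulforhodamine B; data given as percent growth inhibition from the mean-graph of percent growth of treated cells.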

CAKI-1 = assay: Antitumor activity against human CAKI-1 cells assessed as cell growth inhibition at 10 uM incubated for 48 hrs by sulforhodamine B assay; assay type: functional; details: read-out: GI; outline: as §1
SK-MEL-2 = assay: Antitumor activity against human SK-MEL-2 cells assessed as cell growth inhibition at 10 uM incubated for 48 hrs by sulforhodamine B assay; assay type: functional; details: read-out: GI; outline: as §1
SK-MEL-5 = assay: Antitumor activity against human SK-MEL-5 cells assessed as cell growth inhibition at 10 uM incubated for 48 hrs by sulforhodamine B assay; assay type: functional; details: read-out: GI; outline: as §1
OVCAR-3 = assay: Antitumor activity against human OVCAR-3 cells assessed as cell growth inhibition at 10 uM incubated for 48 hrs by sulforhodamine B assay; assay type: functional; details: read-out: GI; outline: as §1
OVCAR-8 = assay: Antitumor activity against human OVCAR-8 cells assessed as cell growth inhibition at 10 uM incubated for 48 hrs by sulforhodamine B assay; assay type: functional; details: read-out: GI; outline: as §1
UO-31 = assay: Antitumor activity against human UO-31 cells assessed as cell growth inhibition at 10 uM incubated for 48 hrs by sulforhodamine B assay; assay type: functional; details: read-out: GI; outline: as §2
PC-3 = assay: Antitumor activity against human PC-3 cells assessed as cell growth inhibition at 10 uM incubated for 48 hrs by sulforhodamine B assay; assay type: functional; details: read-out: GI; outline: as §1
RXF 393 = assay: Antitumor activity against human RXF 393 cells assessed as cell growth inhibition at 10 uM incubated for 48 hrs by sulforhodamine B assay; assay type: functional; details: read-out: GI; outline: as §1
SN12C = assay: Antitumor activity against human SN12C cells assessed as cell growth inhibition at 10 uM incubated for 48 hrs by sulforhodamine B assay; assay type: functional; details: read-out: GI; outline: as §1
MCF7 = assay: Antitumor activity against human MCF7 cells assessed as cell growth inhibition at 10 uM incubated for 48 hrs by sulforhodamine B assay; assay type: functional; details: read-out: GI; outline: as §1
MDA-MB-231 = assay: Antitumor activity against human MDA-MB-231/ATCC cells assessed as cell growth inhibition at 10 uM incubated for 48 hrs by sulforhodamine B assay; assay type: functional; details: read-out: GI; outline: as §1
BT-549 = assay: Antitumor activity against human BT-549 cells assessed as cell growth inhibition at 10 uM incubated for 48 hrs by sulforhodamine B assay; assay type: functional; details: read-out: GI; outline: as §1
T47D = assay: Antitumor activity against human T-47D cells assessed as cell growth inhibition at 10 uM incubated for 48 hrs by sulforhodamine B assay; assay type: functional; details: read-out: GI; outline: as §2
MDA-MB-468 = assay: Antitumor activity against human MDA-MB-468 cells assessed as cell growth inhibition at 10 uM incubated for 48 hrs by sulforhodamine B assay; assay type: functional; details: read-out: GI; outline: as §1
NCI/ADR-RES = assay: Antitumor activity against human NCI/ADR-RES cells assessed as cell growth inhibition at 10 uM incubated for 48 hrs by sulforhodamine B assay; assay type: functional, cell-based; outline: as §1
NCI-H322M = assay: Antitumor activity against human NCI-H322M cells assessed as cell growth inhibition at 10 uM incubated for 48 hrs by sulforhodamine B assay; assay type: functional; details: read-out: GI; outline: as §1
SNB-75 = assay: Antitumor activity against human SNB-75 cells assessed as cell growth inhibition at 10 uM incubated for 48 hrs by sulforhodamine B assay; assay type: functional; details: read-out: GI; outline: as §2
LOX IMVI = assay: Antitumor activity against human LOX IMVI cells assessed as cell growth inhibition at 10 uM incubated for 48 hrs by sulforhodamine B assay; assay type: functional; details: read-out: GI; outline: as §1
IGROV-1 = assay: Antitumor activity against human IGROV1 cells assessed as cell growth inhibition at 10 uM incubated for 48 hrs by sulforhodamine B assay; assay type: functional; details: read-out: GI; outline: as §1

Carbonic anhydrase 1, sequence (P00915 whole entry): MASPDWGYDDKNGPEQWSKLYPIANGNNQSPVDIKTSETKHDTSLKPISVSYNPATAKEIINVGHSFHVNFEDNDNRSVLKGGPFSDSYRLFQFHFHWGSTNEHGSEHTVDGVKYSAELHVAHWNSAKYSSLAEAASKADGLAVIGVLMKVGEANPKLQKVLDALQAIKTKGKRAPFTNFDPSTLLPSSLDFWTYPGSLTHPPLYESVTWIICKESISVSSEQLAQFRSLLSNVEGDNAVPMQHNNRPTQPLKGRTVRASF
CDK9/cyclin T1, sequence (O60563 whole entry, the tested form may be a part): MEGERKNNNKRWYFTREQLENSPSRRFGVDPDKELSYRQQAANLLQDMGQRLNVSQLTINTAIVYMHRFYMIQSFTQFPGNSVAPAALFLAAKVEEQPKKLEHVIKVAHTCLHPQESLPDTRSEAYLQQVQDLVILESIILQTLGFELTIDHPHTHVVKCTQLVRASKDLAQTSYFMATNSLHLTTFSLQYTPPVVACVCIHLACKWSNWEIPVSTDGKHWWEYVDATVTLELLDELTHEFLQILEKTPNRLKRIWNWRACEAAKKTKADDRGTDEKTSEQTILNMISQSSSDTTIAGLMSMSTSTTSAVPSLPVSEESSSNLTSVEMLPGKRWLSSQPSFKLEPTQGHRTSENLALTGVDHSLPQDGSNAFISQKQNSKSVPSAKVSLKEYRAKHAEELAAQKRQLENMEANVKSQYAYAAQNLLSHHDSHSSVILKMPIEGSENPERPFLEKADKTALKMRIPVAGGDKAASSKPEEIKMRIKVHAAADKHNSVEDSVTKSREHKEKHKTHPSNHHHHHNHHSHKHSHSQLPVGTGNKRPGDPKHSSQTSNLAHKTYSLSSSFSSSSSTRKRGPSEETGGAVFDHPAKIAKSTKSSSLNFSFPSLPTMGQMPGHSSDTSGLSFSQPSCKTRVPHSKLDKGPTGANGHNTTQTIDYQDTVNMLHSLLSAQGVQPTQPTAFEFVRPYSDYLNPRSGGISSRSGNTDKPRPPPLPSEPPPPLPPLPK
CDK9/cyclin T1, sequence (P50750 whole entry, the tested form may be a part): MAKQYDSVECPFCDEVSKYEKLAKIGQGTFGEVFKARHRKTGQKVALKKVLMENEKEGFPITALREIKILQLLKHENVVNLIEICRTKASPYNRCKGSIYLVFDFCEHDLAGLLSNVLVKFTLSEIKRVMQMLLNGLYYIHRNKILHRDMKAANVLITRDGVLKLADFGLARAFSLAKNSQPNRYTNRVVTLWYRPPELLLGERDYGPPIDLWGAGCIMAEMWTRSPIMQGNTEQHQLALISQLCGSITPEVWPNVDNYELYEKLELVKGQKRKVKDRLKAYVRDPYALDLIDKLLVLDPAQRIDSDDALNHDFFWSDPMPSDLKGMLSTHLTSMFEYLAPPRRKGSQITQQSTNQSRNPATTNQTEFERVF

Q: Which Ki (Carbonic anhydrase 1) does the source give for `N#Cc1c(-c2ccc(Cl)cc2)nc2c(/N=N/c3ccc(S(N)(=O)=O)cc3)c(N)nn2c1N` here?
A: 2250 nM

Q: And the Ki (Carbonic anhydrase 2)?
A: 496 nM

Q: And the Ki (Carbonic anhydrase 9)?
A: 31.3 nM

Q: And the IC50 [1]?
A: > 12500 nM

Q: What about the IC50 (CDK9/cyclin T1) of the same molecule?
A: > 12500 nM

Q: And the inhibition of growth at 10 µM (CCRF-CEM)?
A: 65%

Q: And the inhibition of growth at 10 µM (K562)?
A: 28%

Q: What about the inhibition of growth at 10 µM (MOLT-4) of the same molecule?
A: 82%

Q: What about the inhibition of growth at 10 µM (RPMI-8226) of the same molecule?
A: 58%

Q: And the inhibition of growth at 10 µM (HOP-62)?
A: 24%

Q: And the inhibition of growth at 10 µM (HOP-92)?
A: 29%

Q: What about the inhibition of growth at 10 µM (NCI-H226) of the same molecule?
A: 25%

Q: And the inhibition of growth at 10 µM (NCI-H460)?
A: 21%

Q: What about the inhibition of growth at 10 µM (NCI-H522) of the same molecule?
A: 29%

Q: What about the inhibition of growth at 10 µM (HCT-116) of the same molecule?
A: 34%

Q: And the inhibition of growth at 10 µM (KM12)?
A: 75%

Q: What about the inhibition of growth at 10 µM (SF-268) of the same molecule?
A: 23%

Q: What about the inhibition of growth at 10 µM (SF-539) of the same molecule?
A: 25%

Q: What about the inhibition of growth at 10 µM (U-251) of the same molecule?
A: 30%

Q: What about the inhibition of growth at 10 µM (CAKI-1) of the same molecule?
A: 26%

Q: And the inhibition of growth at 10 µM (SK-MEL-2)?
A: 24%

Q: What about the inhibition of growth at 10 µM (SK-MEL-5) of the same molecule?
A: 31%

Q: What about the inhibition of growth at 10 µM (OVCAR-3) of the same molecule?
A: 25%

Q: And the inhibition of growth at 10 µM (OVCAR-8)?
A: 25%

Q: What about the inhibition of growth at 10 µM (UO-31) of the same molecule?
A: 36%

Q: What about the inhibition of growth at 10 µM (PC-3) of the same molecule?
A: 38%

Q: And the inhibition of growth at 10 µM (RXF 393)?
A: 29%

Q: And the inhibition of growth at 10 µM (SN12C)?
A: 27%

Q: And the inhibition of growth at 10 µM (MCF7)?
A: 51%

Q: And the inhibition of growth at 10 µM (MDA-MB-231)?
A: 52%

Q: What about the inhibition of growth at 10 µM (BT-549) of the same molecule?
A: 35%

Q: What about the inhibition of growth at 10 µM (T47D) of the same molecule?
A: 56%

Q: And the inhibition of growth at 10 µM (MDA-MB-468)?
A: 56%

Q: And the Activity (NCI/ADR-RES)?
A: inactive

Q: What does the source list for `N#Cc1c(-c2ccc(Br)cc2)nc2c(/N=N/c3ccc(S(N)(=O)=O)cc3)c(N)nn2c1N`?
A: Ki (Carbonic anhydrase 1): 4160 nM; Ki (Carbonic anhydrase 2): 885 nM; Ki (Carbonic anhydrase 9): 65.7 nM; IC50 [1]: > 12500 nM; IC50 (CDK9/cyclin T1): > 12500 nM; inhibition of growth at 10 µM (CCRF-CEM): 104%; inhibition of growth at 10 µM (K562): 64%; inhibition of growth at 10 µM (MOLT-4): 98%; inhibition of growth at 10 µM (RPMI-8226): 114%; inhibition of growth at 10 µM (HOP-62): 48%; inhibition of growth at 10 µM (HOP-92): 69%; inhibition of growth at 10 µM (NCI-H226): 34%; inhibition of growth at 10 µM (NCI-H322M): 25%; inhibition of growth at 10 µM (NCI-H460): 63%; inhibition of growth at 10 µM (NCI-H522): 61%; inhibition of growth at 10 µM (HCT-116): 75%; inhibition of growth at 10 µM (KM12): 48%; inhibition of growth at 10 µM (SF-268): 44%; inhibition of growth at 10 µM (SF-539): 61%; inhibition of growth at 10 µM (SNB-75): 43%; inhibition of growth at 10 µM (U-251): 59%; inhibition of growth at 10 µM (LOX IMVI): 71%; inhibition of growth at 10 µM (CAKI-1): 47%; inhibition of growth at 10 µM (SK-MEL-2): 57%; inhibition of growth at 10 µM (SK-MEL-5): 54%; inhibition of growth at 10 µM (IGROV-1): 59%; inhibition of growth at 10 µM (OVCAR-3): 45%; inhibition of growth at 10 µM (OVCAR-8): 53%; inhibition of growth at 10 µM (UO-31): 41%; inhibition of growth at 10 µM (PC-3): 62%; inhibition of growth at 10 µM (RXF 393): 58%; inhibition of growth at 10 µM (SN12C): 54%; inhibition of growth at 10 µM (MCF7): 68%; inhibition of growth at 10 µM (MDA-MB-231): 59%; inhibition of growth at 10 µM (BT-549): 26%; inhibition of growth at 10 µM (T47D): 68%; inhibition of growth at 10 µM (MDA-MB-468): 76%; Activity (NCI/ADR-RES): inactive
